In the array DNA melting data of Ke et al. (doi:10.1101/2024.01.08.574731) one finds folding enthalpy and Tm data, which are given here for 57 sequences.

The nature of data set [1]: folding enthalpy; higher = less favourable; fluorescence melt of hairpins on a sequencing array, two-state fit. The settings on record: sodium 0.088 M. In outline:
(§1)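 Cy3 fluorescence of library hairpins on a sequenced MiSeq flow cell, with annealed Cy3 and quencher oligos, was imaged in 50 mM Na-HEPES pH 8.0, 25 mM NaCl in 2.5 °C steps up to 60 °C. Signals were normalised to pre-quench Cy3 and to control variants. Melting temperature and folding enthalpy came from bootstrapped two-state fits, inverse-variance combined over four replicates. Fitted temperatures were raised by 9.35 °C to match UV melts.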

The nature of data set [2]: melting temperature; fluorescence melt of hairpins on a sequencing array, two-state fit, raised by 9.35 °C to match UV melts. The following applies: sodium 0.088 M. An outline of the steps:
as §1

Turning to GATCTCAGGAGAGATC ((((((....)))))), the folding enthalpy in data set [1] is -34.7 kcal/mol. Besides, the Tm in data set [2] is 50.8 °C.

In the case of GATCTCAGGCGAGATC ((((((....)))))), the folding enthalpy in data set [1] is -27.7 kcal/mol. Further, in data set [2], the Tm is 51.5 °C.

In the case of GATCTCAGGGAGATC ((((((...)))))), the folding enthalpy in data set [1] is -29.5 kcal/mol. Further, the Tm in data set [2] turned out to be 54.5 °C.

On to GATCTCAGGGGAGATC ((((((....)))))), for which the folding enthalpy in data set [1] was -34.4 kcal/mol. Moreover, in data set [2], the Tm was found to be 52.5 °C.

GATCTCATAGGAGATC ((((((....)))))): the folding enthalpy in data set [1] was -38.1 kcal/mol. Further, the Tm in data set [2] turned out to be 51.2 °C.

Take GATCTCATCGAGATC ((((((...)))))): the folding enthalpy in data set [1] was -36.1 kcal/mol. In data set [2], the Tm came to 55.8 °C.

As to GATCTCATCTGAGATC ((((((....)))))), the folding enthalpy in data set [1] was -39.9 kcal/mol. In addition, the Tm in data set [2] is 53.6 °C.

For the sequence GATCTCATGCGAGATC ((((((....)))))), the folding enthalpy in data set [1] was -48.3 kcal/mol. The Tm in data set [2] was 52.1 °C.

Take GATCTCATTCGAGATC ((((((....)))))): the folding enthalpy in data set [1] was -39.4 kcal/mol. For the same sequence, in data set [2], the Tm is 53.5 °C.

With GATCTCATTTGAGATC ((((((....)))))), in data set [1], the folding enthalpy is -37.4 kcal/mol. For the same sequence, the Tm in data set [2] came to 55.5 °C.

For GATCTCCAAGAGATC ((((((...)))))), the folding enthalpy in data set [1] was -30.2 kcal/mol. Further, in data set [2], the Tm amounted to 49.8 °C.

In the case of GATCTCCAATGAGATC ((((((....)))))), the folding enthalpy in data set [1] is -34.2 kcal/mol. Also, the Tm in data set [2] is 51.3 °C.

For GATCTCCACGGAGATC ((((((....)))))), in data set [1], the folding enthalpy is -39.2 kcal/mol. In addition, the Tm in data set [2] was 55.9 °C.

Regarding GATCTCCATAGAGATC ((((((....)))))), the folding enthalpy in data set [1] was -33.4 kcal/mol. Further, the Tm in data set [2] was determined as 56.8 °C.

Regarding GATCTCCCGGGAGATC ((((((....)))))), the folding enthalpy in data set [1] was -52.9 kcal/mol. Besides, the Tm in data set [2] is 58.3 °C.

For the sequence GATCTCCGCAGAGATC ((((((....)))))), the folding enthalpy in data set [1] was -34.6 kcal/mol. Also, the Tm in data set [2] was 57.8 °C.

Turning to GATCTCCGGAGAGATC ((((((....)))))), in data set [1], the folding enthalpy is -39.4 kcal/mol. Also, in data set [2], the Tm is 52.7 °C.

With GATCTCCGTCGAGATC ((((((....)))))), in data set [1], the folding enthalpy was -41.3 kcal/mol. Besides, the Tm in data set [2] was 51 °C.

On to GATCTCCGTTGAGATC ((((((....)))))), for which the folding enthalpy in data set [1] was -35.6 kcal/mol. Besides, in data set [2], the Tm amounted to 52.6 °C.

In the case of GATCTCCTCCGAGATC ((((((....)))))), the folding enthalpy in data set [1] is -42.5 kcal/mol. Besides, in data set [2], the Tm turned out to be 51.4 °C.

With GATCTCCTTGGAGATC ((((((....)))))), the folding enthalpy in data set [1] was -47.6 kcal/mol. The Tm in data set [2] stood at 60.5 °C.

As to GATCTCGACTGAGATC ((((((....)))))), the folding enthalpy in data set [1] was -45.9 kcal/mol. In addition, the Tm in data set [2] amounted to 55.8 °C.

As to GATCTCGATCGAGATC ((((((....)))))), in data set [1], the folding enthalpy is -48.5 kcal/mol. In addition, the Tm in data set [2] stood at 56.9 °C.

As to GATCTCGCATGAGATC ((((((....)))))), the folding enthalpy in data set [1] is -44.8 kcal/mol. Further, in data set [2], the Tm is 61.6 °C.

Turning to GATCTCGCCTGAGATC ((((((....)))))), the folding enthalpy in data set [1] was -36.8 kcal/mol. Moreover, the Tm in data set [2] was 54 °C.

GATCTCGCGGGAGATC ((((((....)))))): the folding enthalpy in data set [1] was -33.1 kcal/mol. Besides, the Tm in data set [2] was 52.4 °C.

On to GATCTCGCTCGAGATC ((((((....)))))), for which the folding enthalpy in data set [1] was -44.8 kcal/mol. In data set [2], the Tm is 57.5 °C.

Turning to GATCTCGGAAACGAGATC (((((((....))))))), the folding enthalpy in data set [1] was -45.5 kcal/mol. In addition, the Tm in data set [2] was 64.3 °C.

Turning to GATCTCGGAGAGATC ((((((...)))))), the folding enthalpy in data set [1] was -33.3 kcal/mol. The Tm in data set [2] came out at 67.4 °C.

For GATCTCGGGAGAGATC ((((((....)))))), the folding enthalpy in data set [1] was -41.6 kcal/mol. For the same sequence, in data set [2], the Tm is 63.2 °C.

In the case of GATCTCGGTCGAGATC ((((((....)))))), in data set [1], the folding enthalpy is -41.5 kcal/mol. Besides, in data set [2], the Tm is 56.2 °C.

Take GATCTCGGTGAGATC ((((((...)))))): the folding enthalpy in data set [1] was -12.9 kcal/mol. Also, the Tm in data set [2] amounted to 55.9 °C.

With GATCTCGTAAGAGATC ((((((....)))))), the folding enthalpy in data set [1] is -35.3 kcal/mol. For the same sequence, in data set [2], the Tm amounted to 68.4 °C.

Consider GATCTCGTATGAGATC ((((((....)))))), for which the folding enthalpy in data set [1] was -46.5 kcal/mol. The Tm in data set [2] was 59.2 °C.

On to GATCTCGTGAGAGATC ((((((....)))))), for which the folding enthalpy in data set [1] was -31 kcal/mol. In addition, the Tm in data set [2] was determined as 66.9 °C.

Regarding GATCTCGTTAGAGATC ((((((....)))))), the folding enthalpy in data set [1] is -39.9 kcal/mol. Besides, the Tm in data set [2] turned out to be 65.1 °C.

As for GATCTCGTTTGAGATC ((((((....)))))), the folding enthalpy in data set [1] is -32.9 kcal/mol. In data set [2], the Tm was determined as 55.6 °C.

Regarding GATCTCTAAGGAGATC ((((((....)))))), the folding enthalpy in data set [1] is -34.9 kcal/mol. The Tm in data set [2] came to 53.8 °C.

As to GATCTCTAATGAGATC ((((((....)))))), the folding enthalpy in data set [1] is -46.5 kcal/mol. Moreover, the Tm in data set [2] amounted to 49.9 °C.

As for GATCTCTATCGAGATC ((((((....)))))), in data set [1], the folding enthalpy was -39.4 kcal/mol. The Tm in data set [2] turned out to be 51.1 °C.

Take GATCTCTCATGAGATC ((((((....)))))): the folding enthalpy in data set [1] was -44.1 kcal/mol. Also, the Tm in data set [2] is 52.3 °C.

As to GATCTCTCCCGAGATC ((((((....)))))), the folding enthalpy in data set [1] was -41.2 kcal/mol. Besides, in data set [2], the Tm stood at 52.1 °C.

For the sequence GATCTCTCGGAGATC ((((((...)))))), in data set [1], the folding enthalpy was -37.1 kcal/mol. In addition, the Tm in data set [2] came out at 55.6 °C.

GATCTCTCTGAGATC ((((((...)))))): the folding enthalpy in data set [1] is -37.5 kcal/mol. In addition, the Tm in data set [2] stood at 55.4 °C.

With GATCTCTGACGAGATC ((((((....)))))), the folding enthalpy in data set [1] was -30.5 kcal/mol. Also, the Tm in data set [2] came to 50 °C.

Turning to GATCTCTGAGAGATC ((((((...)))))), in data set [1], the folding enthalpy is -32.5 kcal/mol. In data set [2], the Tm is 52.1 °C.

With GATCTCTGAGGAGATC ((((((....)))))), in data set [1], the folding enthalpy was -43.4 kcal/mol. Also, the Tm in data set [2] amounted to 55.8 °C.

For GATCTCTGATGAGATC ((((((....)))))), the folding enthalpy in data set [1] was -33.3 kcal/mol. The Tm in data set [2] amounted to 51.3 °C.

For GATCTCTGTGAGATC ((((((...)))))), the folding enthalpy in data set [1] is -42.6 kcal/mol. In addition, in data set [2], the Tm amounted to 54.9 °C.

With GATCTCTGTTGAGATC ((((((....)))))), the folding enthalpy in data set [1] is -41 kcal/mol. In addition, the Tm in data set [2] is 54.3 °C.

As for GATCTCTTAGGAGATC ((((((....)))))), the folding enthalpy in data set [1] is -38.1 kcal/mol. The Tm in data set [2] came to 54.2 °C.

For GATCTCTTCGGAGATC ((((((....)))))), the folding enthalpy in data set [1] is -42.6 kcal/mol. The Tm in data set [2] is 54.5 °C.

Turning to GATCTCTTGAGAGATC ((((((....)))))), the folding enthalpy in data set [1] was -32.4 kcal/mol. For the same sequence, the Tm in data set [2] came to 53.8 °C.

Consider GATCTCTTGCGAGATC ((((((....)))))), for which, in data set [1], the folding enthalpy is -42.4 kcal/mol. The Tm in data set [2] amounted to 51.9 °C.

Turning to GATCTGAAACAGATC ((((((...)))))), the folding enthalpy in data set [1] is -31.6 kcal/mol. In addition, the Tm in data set [2] was 46.3 °C.

Turning to GATCTGAAAGCAGATC ((((((....)))))), the folding enthalpy in data set [1] is -26.4 kcal/mol. Moreover, the Tm in data set [2] amounted to 42.1 °C.

As to GATCTGAACGCAGATC ((((((....)))))), the folding enthalpy in data set [1] was -26.1 kcal/mol. The Tm in data set [2] was 46.3 °C.
